Data as given in publication PMC11000255 (Journal of the American Chemical Society, 2024).
Like-named read-outs stand apart in the source and are kept apart here.

Assays:
WT-PFKP [1] = target: T1, WT-PFKP (Homo sapiens, UniProt Q01813); test: F6P phosphorylation assay, WT-PFKP in HEK293T cell lysates; format: biochemical; conditions: read-out: IC50, inhibition of PFKP activity
T1 sequence (Q01813 1-784): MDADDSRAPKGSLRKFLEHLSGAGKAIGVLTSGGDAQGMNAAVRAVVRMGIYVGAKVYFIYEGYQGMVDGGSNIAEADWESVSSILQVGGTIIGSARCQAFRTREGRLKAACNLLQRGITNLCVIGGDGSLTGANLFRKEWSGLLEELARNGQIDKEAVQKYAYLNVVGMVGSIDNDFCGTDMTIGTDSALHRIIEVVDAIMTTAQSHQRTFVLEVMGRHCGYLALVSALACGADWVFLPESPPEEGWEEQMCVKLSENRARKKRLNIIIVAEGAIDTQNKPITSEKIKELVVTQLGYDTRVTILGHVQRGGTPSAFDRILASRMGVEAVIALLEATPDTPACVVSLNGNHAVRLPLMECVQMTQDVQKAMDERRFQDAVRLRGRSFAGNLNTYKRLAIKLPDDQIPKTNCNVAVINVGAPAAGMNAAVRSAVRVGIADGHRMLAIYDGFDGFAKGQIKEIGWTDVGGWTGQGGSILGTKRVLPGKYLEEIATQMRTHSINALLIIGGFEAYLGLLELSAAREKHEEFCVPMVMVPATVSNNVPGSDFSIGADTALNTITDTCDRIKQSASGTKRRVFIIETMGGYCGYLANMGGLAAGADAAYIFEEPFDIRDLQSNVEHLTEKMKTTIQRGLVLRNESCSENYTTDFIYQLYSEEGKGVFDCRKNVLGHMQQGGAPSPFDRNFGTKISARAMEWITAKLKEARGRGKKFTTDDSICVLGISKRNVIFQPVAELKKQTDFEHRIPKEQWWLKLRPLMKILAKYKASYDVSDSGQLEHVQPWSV

K688R-PFKP = K688R-PFKP (Homo sapiens, UniProt Q01813, K688R); test: F6P phosphorylation assay, K688R-PFKP in HEK293T cell lysates; format: biochemical; conditions: read-out: IC50, inhibition of PFKP activity; K688R-PFKP variant
Sequence of K688R-PFKP (Q01813 whole entry K688R): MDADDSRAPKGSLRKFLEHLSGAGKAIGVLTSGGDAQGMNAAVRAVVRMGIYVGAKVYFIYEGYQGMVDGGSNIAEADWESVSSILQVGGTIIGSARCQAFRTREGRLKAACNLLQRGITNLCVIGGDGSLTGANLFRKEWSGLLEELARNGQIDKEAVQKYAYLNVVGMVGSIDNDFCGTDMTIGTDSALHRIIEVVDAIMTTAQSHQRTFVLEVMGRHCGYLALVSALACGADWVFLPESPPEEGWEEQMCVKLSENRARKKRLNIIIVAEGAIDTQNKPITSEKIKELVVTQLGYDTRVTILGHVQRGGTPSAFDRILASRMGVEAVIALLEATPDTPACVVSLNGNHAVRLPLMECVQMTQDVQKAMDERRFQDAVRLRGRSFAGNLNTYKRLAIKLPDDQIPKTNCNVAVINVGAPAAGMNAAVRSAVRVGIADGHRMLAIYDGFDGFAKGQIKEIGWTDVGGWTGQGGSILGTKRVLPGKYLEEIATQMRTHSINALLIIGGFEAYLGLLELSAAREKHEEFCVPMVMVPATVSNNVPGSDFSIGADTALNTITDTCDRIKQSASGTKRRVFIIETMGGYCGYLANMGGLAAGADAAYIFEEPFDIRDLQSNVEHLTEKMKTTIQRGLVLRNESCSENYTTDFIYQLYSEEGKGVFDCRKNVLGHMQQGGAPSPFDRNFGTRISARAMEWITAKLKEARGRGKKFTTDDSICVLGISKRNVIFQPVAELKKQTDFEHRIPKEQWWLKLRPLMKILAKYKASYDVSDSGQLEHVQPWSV

K677R-PFKL = K677R-PFKL (Homo sapiens, UniProt P17858, K677R); test: enzyme-coupled F6P phosphorylation assay, K677R-PFKL; format: biochemical; conditions: read-out: IC50, inhibition of PFKL activity
Sequence of K677R-PFKL (P17858 whole entry K677R): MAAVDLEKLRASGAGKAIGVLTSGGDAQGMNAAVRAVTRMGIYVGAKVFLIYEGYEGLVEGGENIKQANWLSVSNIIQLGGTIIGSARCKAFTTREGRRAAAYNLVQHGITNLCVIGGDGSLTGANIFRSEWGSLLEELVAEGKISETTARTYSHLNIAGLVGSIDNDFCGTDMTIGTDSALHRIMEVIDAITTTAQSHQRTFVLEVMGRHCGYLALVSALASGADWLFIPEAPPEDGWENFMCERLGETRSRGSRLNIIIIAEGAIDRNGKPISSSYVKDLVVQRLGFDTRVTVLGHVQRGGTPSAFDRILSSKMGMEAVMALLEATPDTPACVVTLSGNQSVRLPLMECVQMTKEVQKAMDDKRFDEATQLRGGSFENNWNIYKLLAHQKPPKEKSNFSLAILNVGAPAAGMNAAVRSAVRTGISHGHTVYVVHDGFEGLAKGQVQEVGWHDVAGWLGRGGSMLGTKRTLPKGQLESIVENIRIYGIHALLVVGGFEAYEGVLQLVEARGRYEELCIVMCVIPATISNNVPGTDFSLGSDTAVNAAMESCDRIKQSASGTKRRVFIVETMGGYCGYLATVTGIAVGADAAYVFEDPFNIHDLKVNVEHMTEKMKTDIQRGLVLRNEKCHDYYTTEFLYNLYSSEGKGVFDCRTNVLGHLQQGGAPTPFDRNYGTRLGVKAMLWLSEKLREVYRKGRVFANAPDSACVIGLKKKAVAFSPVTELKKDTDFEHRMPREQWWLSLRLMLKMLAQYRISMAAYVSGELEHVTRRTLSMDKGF

WT-PFKP [2] = target: T1, WT-PFKP; format: binding
WT-PFKL = WT-PFKL (Homo sapiens, UniProt P17858); test: enzyme-coupled F6P phosphorylation assay, WT-PFKL in HEK293T cell lysates; format: biochemical; conditions: read-out: apparent IC50, inhibition of PFKL activity
Sequence of WT-PFKL (P17858 whole entry): as the sequence (P17858 whole entry K677R) above, with R677K counted along it

K677R/K681R-PFKL = K677R/K681R-PFKL (Homo sapiens, UniProt P17858, K677R/K681R); test: enzyme-coupled F6P phosphorylation assay, K677R/K681R-PFKL double mutant; format: biochemical; conditions: read-out: IC50, inhibition of PFKL activity
Sequence of K677R/K681R-PFKL (P17858 whole entry K677R/K681R): as the sequence (P17858 whole entry K677R) above, with K681R counted along it

K681R-PFKL = K681R-PFKL (Homo sapiens, UniProt P17858, K681R); test: enzyme-coupled F6P phosphorylation assay, K681R-PFKL; format: biochemical; conditions: read-out: IC50, inhibition of PFKL activity
Sequence of K681R-PFKL (P17858 whole entry K681R): as the sequence (P17858 whole entry K677R) above, with R677K, K681R counted along it

WT-ABHD12 = target: T2, WT-ABHD12 (Homo sapiens, UniProt Q8N2K0); test: LC/MS-based LPS hydrolysis assay, WT-ABHD12 in HEK293T cell lysates; format: biochemical; conditions: read-out: apparent IC50, inhibition of LPS hydrolysis activity; WT-ABHD12
T2 sequence (Q8N2K0 1-398): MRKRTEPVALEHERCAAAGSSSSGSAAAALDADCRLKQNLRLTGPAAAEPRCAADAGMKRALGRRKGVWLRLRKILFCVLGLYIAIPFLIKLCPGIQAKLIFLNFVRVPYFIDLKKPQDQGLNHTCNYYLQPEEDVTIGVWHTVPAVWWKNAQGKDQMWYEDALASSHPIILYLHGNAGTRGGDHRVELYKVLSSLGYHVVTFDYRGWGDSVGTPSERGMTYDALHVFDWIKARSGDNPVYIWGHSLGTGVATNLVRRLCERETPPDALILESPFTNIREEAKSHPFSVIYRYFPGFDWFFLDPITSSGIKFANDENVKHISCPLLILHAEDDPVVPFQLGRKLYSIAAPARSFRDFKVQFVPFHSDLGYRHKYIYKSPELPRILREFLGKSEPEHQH
Outline: (§1)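 Recombinant ABHD12 (WT, S246A and K373 mutants) was expressed in HEK293T cells and used as cell lysate. Lysate was preincubated with the test compound (single-point 100 µM, or a dose series; 1 h, 37 °C), then given 17:1 LPS substrate (100 µM, 20 min, 37 °C).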

[3] = target: kynurenine-oxoglutarate transaminase 3 (KYAT3) (Homo sapiens, UniProt Q6YP21); test: TMT18plex lysine ligandability profiling, KYAT3; format: binding; conditions: 100 μM, 8 h, breast cancer cells
Sequence of kynurenine-oxoglutarate transaminase 3 (KYAT3) (Q6YP21 whole entry): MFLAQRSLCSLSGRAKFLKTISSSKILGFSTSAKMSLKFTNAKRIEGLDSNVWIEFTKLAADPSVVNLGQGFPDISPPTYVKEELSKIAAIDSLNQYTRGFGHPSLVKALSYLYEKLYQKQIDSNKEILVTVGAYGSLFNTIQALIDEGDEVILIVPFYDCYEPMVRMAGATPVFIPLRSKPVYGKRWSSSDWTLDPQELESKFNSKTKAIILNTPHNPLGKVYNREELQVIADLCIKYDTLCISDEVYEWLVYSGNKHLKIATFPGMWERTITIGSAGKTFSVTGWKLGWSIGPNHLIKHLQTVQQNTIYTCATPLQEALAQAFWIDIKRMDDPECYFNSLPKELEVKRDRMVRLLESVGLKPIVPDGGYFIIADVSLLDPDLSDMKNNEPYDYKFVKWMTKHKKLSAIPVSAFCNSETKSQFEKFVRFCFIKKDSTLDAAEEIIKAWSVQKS
Outline: (§2)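 Live MDA-MB-231 or MDA-MB-436 breast cancer cells were exposed to the test compound (100 µM, 8 h) or DMSO vehicle. Lysates (soluble and insoluble fractions) were chased with a desthiobiotin-tagged lysine-specific STP ester probe, trypsin-digested, streptavidin-enriched and quantified by TMTpro-18plex. Lysines had to be quantified in all biological triplicates and TMT channels. A lysine counted as liganded at ≥60% loss of probe enrichment relative to DMSO.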

MDA-MB-231 cells = test: untargeted lipidomics profiling of treated cells; format: cell-based, human; conditions: 100 μM, 8 h
ABHD12 = target: T3, ABHD12 (Homo sapiens, UniProt Q8N2K0); test: TMT18plex lysine ligandability profiling, ABHD12; format: binding; conditions: both MDA-MB-231 and MDA-MB-436 cell lines
T3 sequence (Q8N2K0 1-398): T2 sequence (Q8N2K0 1-398)
Outline: as §2

PFKP = PFKP (Homo sapiens, UniProt Q01813); test: TMT18plex lysine ligandability profiling, PFKP; format: binding; conditions: 100 μM, 8 h, breast cancer cells
Outline: as §2

K373R-ABHD12 = K373R-ABHD12 (Homo sapiens, UniProt Q8N2K0, K373R); test: LC/MS-based LPS hydrolysis assay, K373R-ABHD12 in HEK293T cell lysates; format: biochemical; conditions: read-out: IC50, inhibition of LPS hydrolysis activity; K373R-ABHD12 mutant
Sequence of K373R-ABHD12 (Q8N2K0 whole entry K373R): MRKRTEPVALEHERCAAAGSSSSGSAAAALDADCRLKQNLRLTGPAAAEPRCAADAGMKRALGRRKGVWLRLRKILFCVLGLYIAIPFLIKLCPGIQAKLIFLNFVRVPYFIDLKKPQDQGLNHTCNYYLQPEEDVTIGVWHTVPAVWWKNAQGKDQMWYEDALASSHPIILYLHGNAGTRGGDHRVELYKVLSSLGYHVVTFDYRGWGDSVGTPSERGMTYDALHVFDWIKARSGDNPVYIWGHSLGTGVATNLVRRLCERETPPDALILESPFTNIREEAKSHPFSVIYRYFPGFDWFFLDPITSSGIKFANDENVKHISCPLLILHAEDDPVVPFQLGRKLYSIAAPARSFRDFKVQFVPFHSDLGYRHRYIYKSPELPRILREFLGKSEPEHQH
Outline: as §1

K677R/K681R/K315R-PFKL = K677R/K681R/K315R-PFKL (Homo sapiens, UniProt P17858, K315R/K677R/K681R); test: enzyme-coupled F6P phosphorylation assay, K677R/K681R/K315R-PFKL triple mutant; format: biochemical; conditions: read-out: IC50, inhibition of PFKL activity
Sequence of K677R/K681R/K315R-PFKL (P17858 whole entry K315R/K677R/K681R): as the sequence (P17858 whole entry K677R) above, with K315R, K681R counted along it

nucleostemin (GNL3) = nucleostemin (GNL3) (Homo sapiens, UniProt Q9BVP2); test: TMT18plex lysine ligandability profiling, GNL3; format: binding; conditions: 100 μM, 8 h, breast cancer cells
Sequence of nucleostemin (GNL3) (Q9BVP2 whole entry): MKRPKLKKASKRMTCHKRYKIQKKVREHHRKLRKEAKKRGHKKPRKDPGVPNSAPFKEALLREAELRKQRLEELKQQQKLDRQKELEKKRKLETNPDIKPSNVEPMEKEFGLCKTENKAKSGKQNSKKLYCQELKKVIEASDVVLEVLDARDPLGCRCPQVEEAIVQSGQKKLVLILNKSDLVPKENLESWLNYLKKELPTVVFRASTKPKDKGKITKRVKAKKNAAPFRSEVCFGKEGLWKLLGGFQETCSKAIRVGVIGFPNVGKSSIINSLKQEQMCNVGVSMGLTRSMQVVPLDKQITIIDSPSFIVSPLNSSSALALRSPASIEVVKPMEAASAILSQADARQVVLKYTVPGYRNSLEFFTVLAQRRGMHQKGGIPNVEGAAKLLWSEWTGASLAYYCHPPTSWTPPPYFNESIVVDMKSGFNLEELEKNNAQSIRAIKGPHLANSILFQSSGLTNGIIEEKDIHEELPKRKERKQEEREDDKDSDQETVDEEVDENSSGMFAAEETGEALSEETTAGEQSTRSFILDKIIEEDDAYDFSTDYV
Outline: as §2

PFKL = PFKL (Homo sapiens, UniProt P17858); test: TMT18plex lysine ligandability profiling, PFKL; format: binding; conditions: 100 μM, 8 h, breast cancer cells
Sequence of PFKL (P17858 whole entry): as the sequence (P17858 whole entry K677R) above, with R677K counted along it

CC1(C)[C@@H]2C[C@H]3[C@H](c4ccccc4)c4c(O)c(C=O)c(O)c(C=O)c4O[C@@]3(C)[C@H]1C2 [(−)-guadial B] was tested, and the IC50 (WT-PFKP [1]) was 3.8 µM, the IC50 (K688R-PFKP) was greater than 100 µM and the IC50 (K677R-PFKL) was 8.6 µM. For the same compound, the “fold reduction in potency versus enantiomer (+)-guadial B” value (WT-PFKP [2]; P1 probe labeling blockade) was roughly 10 fold, the IC50 (WT-PFKP [2]; read-out: apparent IC50, blockade of P1 probe labeling, WT-PFKP) was 13.8 µM and the IC50 (WT-PFKL) was 4.6 µM. It also gave an IC50 (K677R/K681R-PFKL) of 78.5 µM, an IC50 (K681R-PFKL) of 7 µM and an IC50 (WT-ABHD12) of 18.1 µM. For the same compound, the “ligandability of K330 in KYAT3” value [3] was 28%, the “levels of monoacylglycerophosphoserine LPS(18:0)” value (MDA-MB-231 cells) was “significantly elevated levels” and the “levels of stearic acid FA(18:0)” value (MDA-MB-231 cells) was “concurrent reduction”. For the same compound, the “ligandability of K373 in ABHD12” value (ABHD12) was 66%, the “ligandability of K688 in PFKP” value (PFKP) was 60% and the IC50 (K373R-ABHD12) was greater than 100 µM. For the same compound, the IC50 (K677R/K681R/K315R-PFKL) was greater than 100 µM, the “ligandability of K20 in GNL3” value (nucleostemin (GNL3)) was 74% and the “ligandability of K677 in PFKL” value (PFKL) was 65%. For the same compound, the “ligandability of K681 in PFKL” value (PFKL) was 60%.
